The source made the active and inactive calls. The rule behind the calls is not given here.
Assays:
[1] = target: T1, Sodium- and chloride-dependent glycine transporter 1 (Rattus norvegicus) (UniProt P28572); experiment: Binding affinity to GlyT1 in rat brain hippocampus at 0.03 to 0.04 nM preincubated for 20 mins in binding buffer before compound addition measured after 30 mins by autoradiography in presence of 1 mM GlyT1 substrate glycine relative to control; type: tissue-based; conditions: tested as the 125I-labelled form
T1 sequence (whole entry): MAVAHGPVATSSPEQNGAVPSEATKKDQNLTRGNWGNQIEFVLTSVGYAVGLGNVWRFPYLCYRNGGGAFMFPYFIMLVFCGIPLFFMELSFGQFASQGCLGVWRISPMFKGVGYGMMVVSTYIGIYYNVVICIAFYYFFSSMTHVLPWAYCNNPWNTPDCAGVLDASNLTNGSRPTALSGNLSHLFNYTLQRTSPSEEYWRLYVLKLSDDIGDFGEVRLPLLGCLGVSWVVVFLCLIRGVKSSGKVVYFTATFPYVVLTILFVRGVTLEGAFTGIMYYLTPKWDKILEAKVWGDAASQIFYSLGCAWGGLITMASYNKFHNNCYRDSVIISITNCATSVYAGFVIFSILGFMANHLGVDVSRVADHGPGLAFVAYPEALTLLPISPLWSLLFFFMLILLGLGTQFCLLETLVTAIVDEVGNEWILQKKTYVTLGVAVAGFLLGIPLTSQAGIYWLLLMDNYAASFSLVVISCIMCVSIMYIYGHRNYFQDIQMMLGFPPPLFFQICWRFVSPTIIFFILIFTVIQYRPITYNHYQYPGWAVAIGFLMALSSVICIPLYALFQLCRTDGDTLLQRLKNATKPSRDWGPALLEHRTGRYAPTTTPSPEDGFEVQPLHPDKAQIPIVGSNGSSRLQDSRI
In short: (§1)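 Rat brain sagittal sections (20 µm) preincubated 20 min at 25 °C in Tris-HCl buffer pH 7.5 (NaCl, KCl, MgCl2, CaCl2), then 30 min at 25 °C with [125I] tracer (100 kBq, 0.03–0.04 nM) plus competitor (10 µM; glycine 1 or 10 mM). Cold washes, imaging plate 3 days, ROI PSL minus background per mm². % control from ≥triplicate slices, three rats.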

[2] = target: T1, Sodium- and chloride-dependent glycine transporter 1 (Rattus norvegicus); experiment: Binding affinity to GlyT1 in rat brain cerebellum at 0.03 to 0.04 nM preincubated for 20 mins in binding buffer before compound addition measured after 30 mins by autoradiography in presence of 0.01 mM GlyT1 inhibitor ALX5407 relative to control; type: tissue-based; conditions: tested as the 125I-labelled form; in short: as §1
[3] = target: T1, Sodium- and chloride-dependent glycine transporter 1 (Rattus norvegicus); experiment: Binding affinity to GlyT1 in rat cortical brain homogenate assessed per mg of protein after 60 mins by gamma counting; type: tissue-based; conditions: tested as the 125I-labelled form
In short: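 Saturation binding on washed rat cortical membranes (25 µg protein) with [125I]tracer 0.1–20 nM in TB1 buffer (120 mM NaCl, 2 mM KCl, 1 mM CaCl2, 1 mM MgCl2, 10 mM HEPES, pH 7.5), 60 min at room temperature. Nonspecific binding defined with 10 µM unlabeled ligand. GF/B filtration with ice-cold buffer washes, gamma counting; Kd and Bmax from saturation analysis.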

[4] = test system: Mus musculus; experiment: In vivo binding affinity to GlyT1 in ddY mouse brain cerebellum at 200 kBq, iv after 60 mins by autoradiography relative to control; type: functional, organism-based; conditions: tested as the 125I-labelled form
In short: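 Ex vivo autoradiography in mice given 200 kBq [125I]tracer i.v. and killed at 60 min. Brains were removed, frozen on dry ice and cut into 20 µm sagittal cryosections, which were exposed to an imaging plate for 7 days. Regional signal was quantified as PSL/mm² (n = 5) and compared to control by Kruskal–Wallis with Dunn's post-test.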

[5] = target: T1, Sodium- and chloride-dependent glycine transporter 1 (Rattus norvegicus); experiment: Binding affinity to GlyT1 in rat brain thalamus at 0.03 to 0.04 nM preincubated for 20 mins in binding buffer before compound addition measured after 30 mins by autoradiography in presence of GlyT1 inhibitor N-Me-SSR504734 relative to control; type: tissue-based; conditions: tested as the 125I-labelled form
[6] = target: T1, Sodium- and chloride-dependent glycine transporter 1 (Rattus norvegicus); experiment: Binding affinity to GlyT1 in rat brain hippocampus at 0.03 to 0.04 nM preincubated for 20 mins in binding buffer before compound addition measured after 30 mins by autoradiography in presence of 0.01 mM GlyT1 inhibitor SSR504734 relative to control; type: tissue-based; conditions: tested as the 125I-labelled form; in short: as §1
[7] = target: T1, Sodium- and chloride-dependent glycine transporter 1 (Rattus norvegicus); experiment: Binding affinity to GlyT1 in rat brain striatum at 0.03 to 0.04 nM preincubated for 20 mins in binding buffer before compound addition measured after 30 mins by autoradiography in presence of 0.01 mM NMDA receptor glycine site antagonist L-701,324 relative to control; type: tissue-based; conditions: tested as the 125I-labelled form
[8] = test system: Mus musculus; experiment: In vivo binding affinity to GlyT1 in ddY mouse brain striatum at 33.3 kBq, iv after 60 mins in presence of nonradioactive compound 2 mg/kg, iv administered 15 mins prior to compound administration relative to control; type: functional, organism-based; set-up: dose 2 mg/kg; conditions: tested as the 125I-labelled form
[9] = target: T1, Sodium- and chloride-dependent glycine transporter 1 (Rattus norvegicus); experiment: Binding affinity to GlyT1 in rat brain thalamus at 0.03 to 0.04 nM preincubated for 20 mins in binding buffer before compound addition measured after 30 mins by autoradiography relative to control; type: tissue-based; conditions: tested as the 125I-labelled form
[10] = test system: Mus musculus; experiment: In vivo binding affinity to GlyT1 in ddY mouse brain thalamus at 200 kBq, iv after 60 mins by autoradiography relative to control; type: functional, organism-based; conditions: tested as the 125I-labelled form
[11] = target: T1, Sodium- and chloride-dependent glycine transporter 1 (Rattus norvegicus); experiment: Binding affinity to GlyT1 in rat brain hippocampus at 0.03 to 0.04 nM preincubated for 20 mins in binding buffer before compound addition measured after 30 mins by autoradiography in presence of 10 mM GlyT1 substrate glycine relative to control; type: tissue-based; conditions: tested as the 125I-labelled form; in short: as §1
[12] = target: T1, Sodium- and chloride-dependent glycine transporter 1 (Rattus norvegicus); experiment: Binding affinity to GlyT1 in rat brain cerebral cortex at 0.03 to 0.04 nM preincubated for 20 mins in binding buffer before compound addition measured after 30 mins by autoradiography in presence of 0.01 mM GlyT1 inhibitor SSR504734 relative to control; type: tissue-based; conditions: tested as the 125I-labelled form; in short: as §1
[13] = test system: Mus musculus; experiment: In vivo binding affinity to GlyT1 in ddY mouse brain midbrain at 33.3 kBq, iv after 30 mins in presence of nonradioactive compound 2 mg/kg, iv administered 15 mins prior to compound administration relative to control; type: functional
[14] = test system: Stomach; experiment: Drug uptake in ddY mouse stomach at 11.1 kBq, iv after 15 min by gamma counting; type: ADME, organism-based; conditions: in vivo
In short: (§2)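 Male ddY mice (6 weeks, 30–35 g) were given about 11.1 kBq of [125I]tracer in 0.1 mL i.v. via the tail vein. At each time point the animals were killed and organs dissected, weighed and gamma-counted. Uptake is expressed as % injected dose per gram of tissue, mean ± SD, n = 5–6.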

[15] = test system: Blood; experiment: Drug uptake in ddY mouse blood at 11.1 kBq, iv after 0.5 min by gamma counting; type: ADME, organism-based; conditions: in vivo
In short: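 Male ddY mice (6 weeks, 30–35 g) received about 11.1 kBq [125I]tracer in 0.1 mL i.v. via tail vein. Killed at set times, organs dissected and weighed, radioactivity gamma counted. Reported as % injected dose/g tissue, mean ± SD, n = 5–6.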

[16] = test system: Spleen; experiment: Drug uptake in ddY mouse spleen at 11.1 kBq, iv after 60 min by gamma counting; type: ADME, organism-based; conditions: in vivo, 1 h; in short: as §2
[17] = Metabolic stability in ddY mouse brain assessed as compound remaining at 185 kBq after 30 mins by radio-TLC; type: ADME, tissue-based; conditions: read-out: Stability
[18] = test system: Stomach; experiment: Drug uptake in ddY mouse stomach at 11.1 kBq, iv after 180 min by gamma counting; type: ADME, organism-based; conditions: in vivo, 3 h; in short: as §2

SMILES	Activity [1] [%]	Activity [2] [%]	Bmax [3] [pmol]	Activity [4]	Activity [5] [%]	Activity [6] [%]	Activity [7] [%]	Activity [8]	Activity [9]	Activity [10]	Activity [11] [%]	Activity [12] [%]	Activity [13] [%]	Drug uptake [14] [% ID/g]	Drug uptake [15] [% ID/g]	Drug uptake [16] [% ID/g]	remaining at 0.5 h [17] [%]	Drug uptake [18] [% ID/g]
CN1CCCC[C@H]1[C@@H](NC(=O)c1cccc(C(F)(F)F)c1I)c1ccccc1	108	43.1	3.4	Active	25.1	46.3	96.8	Active	Active	Active	71.5	29.3						
CN1CCCC[C@H]1[C@@H](NC(=O)c1cccc(C(F)(F)F)c1[125I])c1ccccc1													48	5.22	1.35	5.86	90	12.73

From ChEMBL document CHEMBL1938298, “Synthesis and characterization of [¹²⁵I]2-iodo N-[(S)-{(S)-1-methylpiperidin-2-yl}(phenyl)methyl]3-trifluoromethyl-benzamide as novel imaging probe for glycine transporter 1” (Bioorg Med Chem, 2011)
